In assay [1] the test system is endothelial GM7373 cells. As to the kind of experiment: GM7373 cell proliferation triggered by different mitogenic stimuli. The assay is classed as cell-based, bovine.
The target in assay [2] is FGF2/FGFR1 interaction (Homo sapiens, UniProt P09038). In words: BIAcore competition: binding of free FGF2 to immobilized sFGFR1. The conditions noted are these: FGF2 50 nM, sFGFR1(IIIc)/Fc chimera-coated BIAcore sensor chip; for effect on binding of FGF2 to immobilized sFGFR1(IIIc)/Fc chimera: peptide 1.0 μM.
Chain of FGF2/FGFR1 interaction (P09038 134-288): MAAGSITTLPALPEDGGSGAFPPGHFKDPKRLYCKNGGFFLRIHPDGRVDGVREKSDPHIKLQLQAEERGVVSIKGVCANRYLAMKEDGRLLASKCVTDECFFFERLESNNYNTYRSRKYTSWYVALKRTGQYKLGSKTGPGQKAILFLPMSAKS
Assay [3] has as its system FGF2. In words: STD NMR analysis of peptide/FGF2 interaction. The assay is classed as binding, human. The note with it: STD NMR in the presence of 50 μM FGF2, reducing conditions; result in words. The method, boiled down:
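500 MHz STD NMR used 50 µM FGF2 plus 1.9 mM peptide in 30 mM phosphate (95% D2O), 8 mM DTT, 40 mM NaCl, pH 6.8. Saturation lasted 3 s, with a 30 ms T1ρ filter and 192 transients. Off-resonance reference minus saturated spectrum gave STD; the factor is ISTD/I0. A peptide-only control was run. Titrations spanned 1:10–1:100 FGF2:peptide at 280 K.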

The test system of assay [4] is VEGF/VEGFR2/KDR interaction. In words: BIAcore competition: binding of free VEGF to immobilized sKDR/Fc chimera. The note with it: 45 nM VEGF injected for 4 min., peptide 300 μM; data not shown. On the set-up: species or system human. Put shortly:
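sKDR/Fc (20 µg/ml in 10 mM sodium acetate, pH 5.3) was amine-coupled to an EDC/NHS-activated CM5 chip (~0.06 pmol/mm2), then ethanolamine-neutralized. VEGF (45 nM) was injected for 4 min with or without 300 µM test peptide. Response (RU) was read at end of injection and plotted as percentage of maximal bound analyte.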

Assay [5] deals with Fibroblast growth factor-2 (human). As to the kind of experiment: SPR.

This is an account of results in PMC3823002 (Journal of Cellular and Molecular Medicine, 2009).

Turning to Ac-ARPSA-NH2, the “inhibition of GM7373 cell proliferation, any mitogen” value in assay [1] (FGF2, FGF1, FGF8b, VEGF, EGF, DAG, TPA or 10% FCS, control peptide) was “No inhibition”. Also, the “effect on binding of FGF2 to immobilized sFGFR1(IIIc)/Fc chimera” value in assay [2] was “No effect”. Besides, in assay [3], the “FGF2 binding deduced from STD spectrum” value is “reduced STD amplification factor”.

As to Ac-ARPCG-NH2, the “FGF2 binding deduced from STD spectrum” value in assay [3] was “absence of STD signals”.

With H-ARPCA-NH2, the “FGF2 binding deduced from STD spectrum” value in assay [3] is “absence of STD signals”.

As to Ac-GRPCA-NH2, the “FGF2 binding deduced from STD spectrum” value in assay [3] was “still able to bind FGF2”.

With Ac-ARPCA-NH2, the “GM7373 cell proliferation triggered by FGF2” value in assay [1] (FGF2 0.55 nM, peptide 66 μM, 0.4% FCS, 24 hrs, cell counting, triplicate) is reported as “inhibits”. Besides, the “GM7373 cell proliferation triggered by FGF8b” value in assay [1] (FGF8b 1.66 nM, peptide 66 μM, 24 hrs, cell counting, triplicate) is “inhibits”. In assay [2], the “binding of FGF2 to immobilized FGFR1 ID50” value was 30 µM and the “effect on binding of FGF2 to immobilized sFGFR1(IIIc)/Fc chimera” value was “significantly inhibits”. Moreover, the “binding of VEGF to immobilized sKDR/Fc chimera” value in assay [4] is given as “did not prevent”.

In assay [5], Ac-ARPMA-NH2 [Ac-ARPMA-NH2] yielded an IC50 of more than 3000 µM.

Ac-ARACA-NH2 [Ac-ARACA-NH2] returned an IC50 in assay [5] of more than 3000 µM.

Take Ac-GRPCG-NH2 [Ac-GRPCG-NH2]: the IC50 in assay [5] is more than 3000 µM.

The molecule Ac-GRPCA-NH2 [Ac-GRPCA-NH2] came in with an IC50 in assay [5] of 80 µM.

Regarding Ac-APGAPAEARL-NH2 [PTX3-(104-113) peptide Ac-…-NH2], the IC50 in assay [5] was 2000 µM.

Consider H-ARPCA-NH2 [H-ARPCA-NH2, non-acetylated pentapeptide], for which the IC50 in assay [5] is 2000 µM. In other words, the millimolar range.

Ac-ESLARPCAPGA-NH2 [PTX3-(97-107) peptide Ac-…-NH2] displayed an IC50 in assay [5] of 300 µM. This IC50 lies about 6.7-fold lower than the previous one.

Take Ac-ALPCA-NH2 [Ac-ALPCA-NH2]: the IC50 in assay [5] was more than 3000 µM.

In the case of Ac-PARAC-NH2 [Ac-PARAC-NH2, scrambled pentapeptide], in assay [5], the IC50 came to 1000 µM.

In assay [5], Ac-ARPSA-NH2 [Ac-ARPSA-NH2] displayed an IC50 of more than 3000 µM.

Ac-ESLARPCAPGAPAE-NH2 [PTX3-(97-110) peptide Ac-…-NH2] came in with an IC50 in assay [5] of 300 µM.

In the case of Ac-ARPCAPGAPAEARL-NH2 [PTX3-(100-113) peptide Ac-…-NH2], the IC50 in assay [5] was 500 µM. Against the preceding molecule, the IC50 is about 1.7-fold higher.

On to Ac-ARPVA-NH2 [Ac-ARPVA-NH2], for which the IC50 in assay [5] was more than 3000 µM.

The molecule Ac-ARPCG-NH2 [Ac-ARPCG-NH2] displayed an IC50 in assay [5] of 1000 µM.

In assay [5], Ac-APCRA-NH2 [Ac-APCRA-NH2, partially scrambled pentapeptide] had an IC50 of 800 µM.
